Source: PubChem BioAssay
A selection: hits, their analogues and other compounds. The true share with any hit is near 3.5%.
RGS4 act: potentiators or activators of RGS4 | HEK293 M3R/inducible RGS4, carbachol calcium flux Fluo4; active compounds read low | B-score at 10 µM | 0.92% of 310,000 active;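 active = B-score of the integrated calcium signal more than 4 SD below the library mean, with starting fluorescence not abnormally high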;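 note: negative B-score means reduced calcium response which marks RGS4 activation or potentiation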
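test system = HEK293 cells with stable M3R and inducible RGS4 | schedule = recording 10 s baseline at 1 Hz, 100 s post-agonist | technique = Fluo4-AM (2 µM) calcium-flux fluorescence, kinetic read | measure = Agonist-evoked peak-minus-minimum fluorescence over baseline, integrated ratio, B score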
RGS4 inh: inhibitors of human RGS4; HEK293 M3R/RGS4 inducible, Fluo-4 calcium flux; active compounds read high; triggered by carbachol at its EC20; 0.45% of 310,000 active; B-score at 10 µM; P49798;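 active = B-score, a plate-corrected calcium signal, over three deviations above library mean, with baseline fluorescence within five deviations of library mean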;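 note: RGS4 expression induced by doxycycline in cells with stable M3 receptor; B-score is computed from the integrated fluorescence ratio over baseline after carbachol; higher B-score means a larger calcium signal and so more RGS4 inhibition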
Target sequence (P49798 whole entry, looked up): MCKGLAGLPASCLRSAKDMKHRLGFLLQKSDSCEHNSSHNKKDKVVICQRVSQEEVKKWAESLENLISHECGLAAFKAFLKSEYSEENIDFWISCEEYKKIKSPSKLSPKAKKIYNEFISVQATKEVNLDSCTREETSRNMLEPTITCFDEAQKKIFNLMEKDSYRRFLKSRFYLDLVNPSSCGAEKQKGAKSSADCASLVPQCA
MrgX1 PAM: allosterically activates human MrgX1 receptor signaling; Q96LB2; MrgX1-HEK293, Fluo-4 calcium flux, FDSS; active compounds read high; B-score at 10 µM; 0.63% of 310,000 active; AID 588675;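 active = plate-corrected calcium response at least 3 library SD above typical, normal starting fluorescence, not activating the receptor alone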;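 note: compound read alongside a low EC10 to EC30 dose of BAM8-22 agonist; peak minus trough fluorescence over baseline measured at the second addition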
MrgX1 ag: agonists of human MrgX1 receptor | Q96LB2 | MrgX1-HEK293 cells, Fluo-4 calcium fluorescence, agonist mode; active compounds read high | B-score at 10 µM | 0.44% of 310,000 active;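 active = calcium response B-score plate-corrected fluorescence ratio at least 3 library SD, with starting fluorescence B-score inside 5 SD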
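Material – MrgX1-expressing HEK293 cells · Input – 15,000 cells seeded per well · Dosing – compound as first of three additions · Times – overnight seeding, then 1 h dark dye loading · Measured by – kinetic Fluo-4 NW fluorescence of intracellular calcium · Read-out – B-scored fluorescence response ratio · Benchmarks – positive and negative control wells on each plate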
MrgX1 antag: human MrgX1 receptor antagonism, primary screen; 1.3% of 310,000 active; B-score at 10 µM; MRGX1-HEK293 calcium flux, Fluo-4, BAM8-22 antagonism; active compounds read low; Q96LB2;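 active = calcium-response B-score plate-corrected more than 3 library SD below zero, starting fluorescence within 5 deviations, no agonist response on first addition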;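 note: peak minus trough fluorescence over baseline after final BAM8-22 challenge near maximal dose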
RGS4 block valid: RGS4 inhibitor validation | HEK293 M3R/RGS4, carbachol calcium Fluo-4 fluorescence; carbachol added at its EC20; 0 = buffer wells, 100 = carbachol control | 65% of 1,700 active | calcium response, % at 10 µM | shares compounds with RGS4 inh;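 active = duplicate-averaged calcium response above the buffer-only control mean plus 5 SD of those controls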;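 note: integrated fluorescence ratio F max minus min over baseline F0; higher response in RGS4-induced cells means RGS4 inhibition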
M3R Ca ctr: non-induced cell nonspecific activity of RGS4 inhibitors. shares compounds with RGS4 inh. HEK293 M3R non-induced, carbachol calcium Fluo-4; submaximal (EC20) carbachol stimulus; buffer wells 0%, carbachol control wells 100%. activity (percent), % at 10 µM. 20% of 1,900 active. AID 493000; call rule not given here;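 note: RGS4 induction absent so cells express M3R without RGS4; higher means more calcium signal and flags a non-specific hit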
RGS4 inh ctr2: signal in non-induced cells without carbachol, RGS4 inhibitor counter-screen | shares compounds with RGS4 inh | HEK293 M3R/RGS4 non-induced, Fluo-4 calcium, no carbachol; normalised: buffer wells 0%, carbachol wells 100% | calcium response (agonist-mode artifact), % at 10 µM | 22% of 1,900 active;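 active = duplicate-averaged calcium rise in uninduced cells above buffer wells' mean plus 5 SD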
Active calls of the source: *; i = inactive; . = no result shown.

SMILES	RGS4 act	RGS4 inh	MrgX1 PAM	MrgX1 ag	MrgX1 antag	RGS4 block valid	M3R Ca ctr	RGS4 inh ctr2
CCOc1ccc(C(=O)COC(=O)c2cc(=O)[nH]c3ccccc23)cc1	i	i	i	i	i	.	.	.
CC(OC(=O)Cn1[nH]c(=O)c2ccccc2c1=O)C(=O)NC1(C#N)CCCCC1 (stereo not drawn)	i	i	i	i	i	.	.	.
C#CC[N+]1(CC#Cc2ccccc2)CCCCC1	i	i	i	i	i	.	.	.
O=C(/C=C/c1ccco1)Nc1nc(-c2ccccc2)cs1	i	i	i	i	i	.	.	.
NC(=O)CC(NC(=O)Cc1ccc(Cl)cc1)c1ccc(NC2CCN(Cc3ccccc3)CC2)c([N+](=O)[O-])c1 (stereo not drawn)	i	i	i	i	i	i	i	i
CSc1cccc(NC(=O)CCNS(=O)(=O)c2ccc3[nH]c(=O)oc3c2)c1	i	i	i	i	i	.	.	.
COc1cccc(/C=C/C(=O)c2ccc(C)c([N+](=O)[O-])c2)c1	i	8.9*	i	32*	i	i	40%*	i
CC(=O)c1cccc(NC(=O)c2ccc(C)o2)c1	i	i	i	i	i	.	.	.
CCOCc1cc(=O)[nH]c(SC)n1	i	i	.	.	.	.	.	.
COc1nnc(-c2ccc(N3CCCCC3)c(NC(C)=O)c2)c2ccccc12	i	i	i	i	i	.	.	.
Clc1ccc2[nH]cc(-c3nnnn3-c3ccccc3)c2c1	i	i	i	i	i	.	.	.
COc1ccc(OC)c(S(=O)(=O)N2CCCC(C(=O)N3CCOCC3)C2)c1 (stereo not drawn)	i	4.8*	i	i	i	i	i	i
COc1ccc(NC(=O)CN(C)C(=O)c2sc3cc(Cl)ccc3c2Cl)cc1	i	i	i	i	i	.	.	.
Cc1ccc(S(=O)(=O)/N=C(/Sc2ccccc2C(=O)O)c2ccccc2)cc1	i	i	i	i	i	.	.	.
O=C(CN1CCOCC1)Nc1ccc(NC(=O)c2ccccc2F)cc1	i	i	i	i	i	.	.	.
CCOC(=O)CSc1nc(Nc2ccc3c(c2)OCO3)c2ccccc2n1	i	i	i	i	i	.	.	.
COc1ccc(OC)c(S(=O)(=O)N2CCCC(C(=O)N3CCCCCC3)C2)c1 (stereo not drawn)	i	i	i	i	i	i	i	14%*
Cc1ccc(S(=O)(=O)N2CCCCC2)cc1NC(=O)CCc1nc2ccccc2c(=O)[nH]1	i	i	i	i	i	.	.	.
O=Cc1cn(CC(=O)N2CCc3ccccc32)c2ccccc12	i	i	i	i	i	.	.	.
O=C(/C=C/c1ccc([N+](=O)[O-])cc1)c1ccco1	i	11*	i	i	i	12%*	i	i
COc1cc(OC)c(N(C)C(=O)c2cc3c(s2)-c2ccccc2S(=O)(=O)C3)cc1Cl	i	17*	i	i	i	28%*	50%*	i
CC1=NN(c2ccc(Cl)cc2)C(=O)/C1=C\c1cccn1-c1ccc(S(N)(=O)=O)cc1	i	4.9*	i	i	i	43%*	42%*	i
CCN(CC)c1ccc(/C=C(/C#N)C(=O)NC(C)C)o1	i	i	i	i	i	.	.	.
COc1ccc(C(=O)Nc2cccc3cccnc23)cc1OC	i	4.9*	i	i	i	i	i	i
Cc1c(C(=O)NNS(=O)(=O)c2ccccc2Cl)sc(=S)n1C	i	i	i	i	i	.	.	.
